Measurements published in ChEMBL document CHEMBL1147842, “Novel 1,4-benzodiazepine derivatives with antiproliferative properties on tumor cell lines” (Bioorg Med Chem Lett, 2007).
Activity calls are given as the source filed them. The rule behind the calls is not given here.

Assays:
Assay type in all cases: functional, cell-based
[1] = (§1) Antiproliferative activity against v-Src transformed mouse NIH 3T3 fibroblast after 72 hrs; conditions: NIH3T3, 72 h
How it was run: (§2)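 NIH 3T3/v-Src fibroblasts seeded at 10⁵/well, left overnight at 37°C in 5% CO₂. Compound exposure 0–150 μM for 72 h. Cells then washed in PBS, trypsinised and counted in a particle counter. Means of at least two independent experiments run in duplicate. IC₅₀ taken from a sigmoidal dose-response fit.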

A2058 = assay: Cytotoxicity against human A2058 cells after 72 hrs by WST-1 colorimetric test; conditions: for IC50: A2058, 72 h
How it was run: (§3)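 WST-1 colorimetric readout, based on cleavage by mitochondrial dehydrogenases. A2058 (4000 cells/well) or HeLa (3000 cells/well) left overnight at 37°C in 5% CO₂, then exposed to compounds at 0–150 μM for 72 h. WST-1 added for 2 h, absorbance at 450 nm read against a background control. Means of at least two independent experiments in triplicate.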

HeLa = assay: Cytotoxicity against human HeLa cells after 72 hrs by WST-1 colorimetric test; how it was run: as §3
NIH3T3 [2] = assay: Antiproliferative activity against v-Src transformed mouse NIH 3T3 fibroblast at 150 uM after 72 hrs; how it was run: as §2
NIH3T3 [3] = assay: as §1; how it was run: as §2

Structure (SMILES) | IC50 [1] [µM] | IC50 (A2058) [µM] | IC50 (HeLa) [µM] | Activity (NIH3T3 [2]) | Activity (A2058) | Activity (HeLa) | Activity (NIH3T3 [3])
C[C@@H]1N=C(c2ccccc2)c2ccccc2N(Cc2ccc(OP(=O)(O)OCc3ccccc3)cc2)C1=O | 49.5 | 61.5 | 40.5 | – | – | – | –
C[C@@H]1N=C(c2ccccc2)c2ccccc2NC1=O | – | – | – | inactive | inactive | inactive | –
CN1C(=O)CN=C(c2ccc(Cl)cc2)c2cc(Cl)ccc21 [RO-54864] | 31.9 | ≥ 100 | ≥ 100 | – | – | – | –
C[C@@H]1N=C(c2ccccc2)c2ccccc2N(Cc2ccc(OP(=O)(O)O)cc2)C1=O | 36.6 | 28.9 | 21.3 | – | – | – | –
NCCCC[C@@H]1N=C(c2ccccc2)c2ccccc2N(Cc2ccc(OP(=O)(O)O)cc2)C1=O | ≥ 80 | 33.8 | ≥ 80 | – | – | – | –
NCCCC[C@@H]1N=C(c2ccccc2)c2ccccc2N(Cc2ccc(CP(=O)(O)O)cc2)C1=O | – | – | – | – | inactive | inactive | inactive
C[C@@H]1N=C(c2ccccc2)c2ccccc2N(Cc2ccc(CP(=O)(O)O)cc2)C1=O | – | – | – | – | inactive | inactive | inactive
C[C@@H]1N=C(c2ccccc2)c2ccccc2N(Cc2ccc(O)cc2)C1=O | 38.6 | 27.2 | 29.3 | – | – | – | –
